Converted amounts (≈) assume the structure as drawn.
Tests used:
[1] = AUC in BALB-nu/nu mouse at 100 mg/kg, po measured after 24 hrs by LC-MS/MS analysis; format: ADME, organism-based; parameters: time < 24 hr, dose 100 mg/kg, route oral; conditions: plasma
Method in brief: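 Mice dosed orally at 100 mg/kg as a solution in 5% DMSO, 5% Cremophor EL, 15% PEG400, 15% 2-hydroxypropyl-β-cyclodextrin and 60% water.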

[2] = target: Dual specificity mitogen-activated protein kinase kinase 1 (Homo sapiens, UniProt Q02750, S218E/S222E); assay: Inhibition of constitutively active MEK1 S218E,S222E mutant (unknown origin) assessed as MAP kinase 2/Erk2-mediated FAM-Erktide phosphorylation using MAP kinase 2/Erk2 as substrate preincubated for 30 mins by IMAP fluorescence polarization assay
Chain of Dual specificity mitogen-activated protein kinase kinase 1 (Q02750 whole entry S218E/S222E): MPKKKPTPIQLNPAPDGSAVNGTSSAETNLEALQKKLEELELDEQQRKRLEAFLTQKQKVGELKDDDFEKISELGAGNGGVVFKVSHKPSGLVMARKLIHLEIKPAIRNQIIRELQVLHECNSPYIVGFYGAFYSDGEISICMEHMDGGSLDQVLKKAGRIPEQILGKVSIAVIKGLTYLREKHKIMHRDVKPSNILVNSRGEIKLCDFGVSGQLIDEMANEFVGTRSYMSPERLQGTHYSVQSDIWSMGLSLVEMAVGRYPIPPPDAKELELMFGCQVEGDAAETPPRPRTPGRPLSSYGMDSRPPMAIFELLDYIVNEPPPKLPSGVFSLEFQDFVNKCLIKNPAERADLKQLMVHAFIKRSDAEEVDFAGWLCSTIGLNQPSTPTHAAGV

HT-29 = assay: Inhibition of human HT-29 cell growth; format: functional, cell-based
[3] = Intrinsic clearance in human liver microsomes at 5 uM by LC/MS/MS analysis; format: ADME; conditions: read-out: CLH
[4] = Membrane permeability of the compound at pH 6.5 by PAMPA PSR4p assay; format: physicochemical; conditions: read-out: permeability
Cytochrome P450 2C9 [5] = target: T1, Cytochrome P450 2C9 (Homo sapiens, UniProt P11712); assay: Inhibition of CYP2C9 in human liver microsomes using diclofenac as substrate measured after 30 mins preincubation by LC-MS/MS analysis in presence of NADPH; format: ADME
T1 sequence (P11712 whole entry): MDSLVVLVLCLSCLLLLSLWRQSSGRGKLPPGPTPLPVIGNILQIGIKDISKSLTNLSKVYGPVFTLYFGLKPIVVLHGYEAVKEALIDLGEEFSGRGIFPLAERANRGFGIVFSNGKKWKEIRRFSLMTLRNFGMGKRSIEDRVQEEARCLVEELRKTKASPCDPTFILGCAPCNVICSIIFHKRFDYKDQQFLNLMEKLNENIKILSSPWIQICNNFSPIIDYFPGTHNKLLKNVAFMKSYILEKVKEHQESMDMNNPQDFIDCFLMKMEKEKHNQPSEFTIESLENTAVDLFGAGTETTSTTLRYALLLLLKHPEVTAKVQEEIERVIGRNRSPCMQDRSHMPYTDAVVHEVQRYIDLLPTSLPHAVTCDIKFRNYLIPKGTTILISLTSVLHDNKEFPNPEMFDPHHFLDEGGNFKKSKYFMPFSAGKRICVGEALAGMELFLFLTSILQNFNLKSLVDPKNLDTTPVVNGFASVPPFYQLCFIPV
Method in brief: (§1)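 The IC50 is determined after a 30 min preincubation with NADPH.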

Cytochrome P450 2C9 [6] = target: T1, Cytochrome P450 2C9; assay: Inhibition of CYP2C9 in human liver microsomes using diclofenac as substrate measured after 30 mins preincubation by LC-MS/MS analysis in absence of NADPH; format: ADME
Method in brief: (§2)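 The IC50 is determined after a 30 min preincubation without NADPH.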

Cytochrome P450 3A4 [7] = target: T2, Cytochrome P450 3A4 (Homo sapiens, UniProt P08684); assay: Inhibition of CYP3A4 in human liver microsomes using midazolam as substrate measured after 30 mins preincubation by LC-MS/MS analysis in presence of NADPH; format: ADME; method in brief: as §1
T2 sequence (P08684 whole entry): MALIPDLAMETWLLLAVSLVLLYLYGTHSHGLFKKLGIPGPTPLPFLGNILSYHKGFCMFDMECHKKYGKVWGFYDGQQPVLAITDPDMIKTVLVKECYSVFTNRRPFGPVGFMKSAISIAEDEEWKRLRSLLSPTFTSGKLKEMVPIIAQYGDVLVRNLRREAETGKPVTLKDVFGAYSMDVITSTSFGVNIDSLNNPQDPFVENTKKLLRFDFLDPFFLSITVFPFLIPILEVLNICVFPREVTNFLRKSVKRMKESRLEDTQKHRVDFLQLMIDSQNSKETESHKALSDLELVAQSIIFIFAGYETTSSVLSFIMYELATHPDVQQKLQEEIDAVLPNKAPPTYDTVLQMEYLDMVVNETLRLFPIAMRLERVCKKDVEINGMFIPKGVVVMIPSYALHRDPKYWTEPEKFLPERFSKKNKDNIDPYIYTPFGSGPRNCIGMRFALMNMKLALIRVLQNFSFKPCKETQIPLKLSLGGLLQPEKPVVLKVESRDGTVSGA

Cytochrome P450 3A4 [8] = target: T2, Cytochrome P450 3A4; assay: Inhibition of CYP3A4 in human liver microsomes using midazolam as substrate measured after 30 mins preincubation by LC-MS/MS analysis in absence of NADPH; format: ADME; method in brief: as §2
[9] = Clearance in Crlj:CD rat at 2.5 mg/kg, iv and 5 mg/kg, po by LC-MS/MS analysis; format: ADME, organism-based; conditions: in vivo
C32 [10] = assay: Antitumor activity against human C32 cells xenografted in po dosed BALB-nu/nu mouse assessed as tumor growth inhibition administered qd for 11 days; format: functional; conditions: for ED50: Mus musculus, C32, po, 264 h
Method in brief: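 C32 cells implanted subcutaneously in the right flank of BALB-nu/nu mice, with tumors established before treatment. Compound given orally once daily for 11 days (day 0 to day 10). Tumor size measured twice per week. Values are mean SD, n = 4.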

[11] = Bioavailability in cynomolgus monkey at 2.5 mg/kg, iv and 5 mg/kg, po by LC-MS/MS analysis; format: ADME, organism-based, Macaca fascicularis; conditions: in vivo
[12] = Bioavailability in BALB-nu/nu mouse at 2.5 mg/kg, iv and 5 mg/kg, po by LC-MS/MS analysis; format: ADME, organism-based; conditions: in vivo
[13] = Saturated solubility of the compound in fasted state simulated intestinal fluid after 24 hrs by shaking flask method; format: ADME; conditions: fasted state simulated intestinal fluid (FaSSIF)
Method in brief: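 Free crystalline form equilibrated for 24 h in FaSSIF, and the saturated concentration was reported.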

Mus musculus [14] = assay: Toxicity in po dosed BALB-nu/nu mouse xenografted with human C32 cells assessed as adverse clinical signs administered qd for 11 days; format: organism-based; conditions: in vivo, 264 h
[15] = Clearance in cynomolgus monkey at 2.5 mg/kg, iv and 5 mg/kg, po by LC-MS/MS analysis; format: ADME, organism-based, Macaca fascicularis; conditions: in vivo
[16] = Clearance in BALB-nu/nu mouse at 2.5 mg/kg, iv and 5 mg/kg, po by LC-MS/MS analysis; format: ADME, organism-based; conditions: in vivo
[17] = Bioavailability in Crlj:CD rat at 2.5 mg/kg, iv and 5 mg/kg, po by LC-MS/MS analysis; format: ADME, organism-based; conditions: in vivo
Mus musculus [18] = assay: Toxicity in po dosed BALB-nu/nu mouse xenografted with human C32 cells assessed as body weight administered qd for 11 days; format: organism-based; conditions: in vivo, 264 h
C32 [19] = assay: Growth inhibition of human C32 cells harboring B-Raf V600E mutant
[20] = Dissociation constant, pKa of the compound at 10 mM by spectroscopic titration analysis; format: physicochemical
HCT-116 = assay: Inhibition of human HCT116 cell growth after 96 hrs by counting kit-8 analysis; format: functional, cell-based; conditions: HCT-116, 96 h
[21] = target: RAF proto-oncogene serine/threonine-protein kinase (Homo sapiens, UniProt P04049); assay: Inhibition of truncated active C-Raf (unknown origin) assessed as MEK1 phosphorylation using inactive MEK1 K97R as substrate after 45 mins
Chain of RAF proto-oncogene serine/threonine-protein kinase (P04049 whole entry, the tested form may be a part): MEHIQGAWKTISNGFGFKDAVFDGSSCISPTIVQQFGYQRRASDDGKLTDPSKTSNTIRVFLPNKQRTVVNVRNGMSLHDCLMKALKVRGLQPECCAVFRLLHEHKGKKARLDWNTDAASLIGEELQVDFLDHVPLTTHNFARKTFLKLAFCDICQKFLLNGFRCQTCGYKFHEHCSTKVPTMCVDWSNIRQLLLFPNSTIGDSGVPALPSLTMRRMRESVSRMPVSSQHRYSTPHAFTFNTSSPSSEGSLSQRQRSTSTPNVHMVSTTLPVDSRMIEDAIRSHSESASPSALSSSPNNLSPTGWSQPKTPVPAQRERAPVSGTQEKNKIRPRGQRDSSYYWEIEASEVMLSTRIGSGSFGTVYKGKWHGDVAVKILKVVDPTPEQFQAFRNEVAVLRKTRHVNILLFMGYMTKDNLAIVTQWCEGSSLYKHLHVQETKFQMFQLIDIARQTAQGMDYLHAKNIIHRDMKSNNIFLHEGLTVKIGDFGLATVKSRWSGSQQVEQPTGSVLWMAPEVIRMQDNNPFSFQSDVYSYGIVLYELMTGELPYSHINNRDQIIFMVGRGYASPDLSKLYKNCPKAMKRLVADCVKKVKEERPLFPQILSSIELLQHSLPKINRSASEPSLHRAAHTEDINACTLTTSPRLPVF

[22] = Solubility of the compound in fasted state simulated intestinal fluid by LYSA method; format: ADME; conditions: fasted state simulated intestinal fluid (FaSSIF)
[23] = Supersaturated solubility of the compound in fasted state simulated intestinal fluid after 4 hrs by miniscale dissolution test; format: ADME; conditions: fasted state simulated intestinal fluid (FaSSIF)

CNS(=O)(=O)[N-]c1cccc(Cc2c(C)c3ccc(OC(=O)N(C)C)cc3oc2=O)c1.[Na+]
AUC at 24 h [1]: 78 µM·h

CNS(=O)(=O)Nc1cccc(Cc2c(C)c3cc(C)c(OC(=O)N(C)C)cc3oc2=O)c1
IC50 [2]: 29 nM
IC50 (HT-29): 8 nM
microsomal CLint at 5 µM [3]: 17 µL/min/mg
Papp [4]: 4 ×10⁻⁶ cm/s
AUC at 24 h [1]: 18 µM·h

CNS(=O)(=O)Nc1cccc(Cc2c(C)c3ccc(OC(=O)N(C)C)cc3oc2=O)c1
IC50 (Cytochrome P450 2C9 [5]): 96000 nM
IC50 (Cytochrome P450 2C9 [6]): 29000 nM
IC50 [2]: 110 nM
IC50 (HT-29): 9 nM
IC50 (Cytochrome P450 3A4 [7]): 5600 nM
IC50 (Cytochrome P450 3A4 [8]): 13000 nM
microsomal CLint at 5 µM [3]: 20 µL/min/mg

CNS(=O)(=O)Nc1cccc(Cc2c(C)c3ccc(Oc4ncccn4)cc3oc2=O)c1F
clearance [9]: 6.6 mL/min/kg
IC50 (Cytochrome P450 2C9 [5]): 19000 nM
IC50 (Cytochrome P450 2C9 [6]): 19000 nM
TGI (C32 [10]): 96%
ED50 (C32 [10]): 1.44 mg/kg
IC50 [2]: 97 nM
bioavailability [11]: 59%
bioavailability [12]: 75%
solubility thermodynamic at 24 h [13]: 5.5 µg/mL (≈ 11.7 µM)
IC50 (Cytochrome P450 3A4 [7]): 11000 nM
Activity (Mus musculus [14]): Non-toxic
clearance [15]: 0.9 mL/min/kg
IC50 (Cytochrome P450 3A4 [8]): 26000 nM
microsomal CLint at 5 µM [3]: 6.7 µL/min/mg
clearance [16]: 6.8 mL/min/kg
bioavailability [17]: 84%
Activity (Mus musculus [18]): Non-toxic
IC50 (C32 [19]): 57 nM
pKa at 10000 µM [20]: 8.86
AUC at 24 h [1]: 425 µM·h

CNS(=O)(=O)Nc1cccc(Cc2c(C)c3ccc(OC(=O)N(C)C)nc3oc2=O)c1
IC50 (HCT-116): 1100 nM
IC50 [2]: 440 nM
IC50 [21]: 2500 nM
IC50 (HT-29): 600 nM
microsomal CLint at 5 µM [3]: 3 µL/min/mg
Papp [4]: 3 ×10⁻⁶ cm/s
solubility [22]: 43 µg/mL (≈ 96.3 µM)

CNS(=O)(=O)Nc1cccc(Cc2c(C)c3ccc(OC(=O)N(C)C)cc3oc2=O)n1
IC50 (HCT-116): 270 nM
IC50 [2]: 110 nM
IC50 [21]: 70 nM
IC50 (HT-29): 73 nM
microsomal CLint at 5 µM [3]: 7 µL/min/mg
Papp [4]: 6 ×10⁻⁶ cm/s
solubility [22]: 320 µg/mL (≈ 717 µM)
AUC at 24 h [1]: 314 µM·h

CNS(=O)(=O)Nc1cc(Cc2c(C)c3ccc(OC(=O)N(C)C)cc3oc2=O)ccn1
IC50 (HCT-116): 32 nM
IC50 (Cytochrome P450 2C9 [5]): > 100000 nM
IC50 (Cytochrome P450 2C9 [6]): > 100000 nM
IC50 [2]: 99 nM
IC50 [21]: 32 nM
IC50 (HT-29): 25 nM
IC50 (Cytochrome P450 3A4 [7]): > 100000 nM
IC50 (Cytochrome P450 3A4 [8]): > 100000 nM
microsomal CLint at 5 µM [3]: 6 µL/min/mg
Papp [4]: 7 ×10⁻⁶ cm/s
solubility [22]: 55 µg/mL (≈ 123 µM)
AUC at 24 h [1]: 134 µM·h

CNS(=O)(=O)Nc1cncc(Cc2c(C)c3ccc(OC(=O)N(C)C)cc3oc2=O)c1
IC50 (HCT-116): > 10000 nM
IC50 [2]: > 50000 nM
IC50 [21]: > 50000 nM
IC50 (HT-29): > 10000 nM
solubility [22]: 240 µg/mL (≈ 538 µM)

CNS(=O)(=O)Nc1ccnc(Cc2c(C)c3cc(C)c(OC(=O)N(C)C)cc3oc2=O)c1
IC50 (HCT-116): > 10000 nM
IC50 [2]: 37000 nM
IC50 [21]: 27000 nM
IC50 (HT-29): 5700 nM
solubility [22]: 425 µg/mL (≈ 923 µM)

CNS(=O)(=O)Nc1nccc(Cc2c(C)c3ccc(Oc4ccccc4)cc3oc2=O)c1F
IC50 (HCT-116): 110 nM
IC50 [2]: 76 nM
IC50 [21]: 21 nM

CNS(=O)(=O)Nc1nccc(Cc2c(C)c3ccc(Oc4ccccn4)cc3oc2=O)c1F
IC50 (HCT-116): 45 nM
IC50 [2]: 190 nM
IC50 [21]: 81 nM

CNS(=O)(=O)Nc1nccc(Cc2c(C)c3ccc(Oc4cnccn4)cc3oc2=O)c1F
IC50 (HCT-116): 900 nM
IC50 [2]: 650 nM
IC50 [21]: 56 nM

CNS(=O)(=O)Nc1cccc(Nc2c(C)c3ccc(Oc4ncccn4)cc3oc2=O)c1
IC50 (HCT-116): > 10000 nM
IC50 [2]: > 50000 nM
IC50 [21]: > 50000 nM

CNS(=O)(=O)[N-]c1cccc(Cc2c(C)c3ccc(Oc4ncccn4)cc3oc2=O)c1F.[K+]
solubility at 4 h [23]: 12 µg/mL

CNS(=O)(=O)[N-]c1nccc(Cc2c(C)c3ccc(Oc4ncccn4)cc3oc2=O)c1F.[K+] [AVUTOMETINIB POTASSIUM]
solubility at 4 h [23]: 57 µg/mL

CNS(=O)(=O)Nc1nccc(Cc2c(C)c3ccc(Oc4ncccn4)cc3oc2=O)c1F [AVUTOMETINIB]
IC50 (HCT-116): 40 nM
clearance [9]: 0.7 mL/min/kg
IC50 (Cytochrome P450 2C9 [5]): 60000 nM
IC50 (Cytochrome P450 2C9 [6]): 12000 nM
TGI (C32 [10]): 118%
ED50 (C32 [10]): 0.09 mg/kg
bioavailability [11]: 82%
bioavailability [12]: 93%
IC50 [21]: 56 nM
solubility thermodynamic at 24 h [13]: 2.7 µg/mL (≈ 5.73 µM)
IC50 (Cytochrome P450 3A4 [7]): > 100000 nM
Activity (Mus musculus [14]): Non-toxic
clearance [15]: 0.1 mL/min/kg
IC50 (Cytochrome P450 3A4 [8]): > 100000 nM
microsomal CLint at 5 µM [3]: 0.5 µL/min/mg
clearance [16]: 1.1 mL/min/kg
bioavailability [17]: 66%
solubility [22]: 159 µg/mL (≈ 337 µM)
Activity (Mus musculus [18]): Non-toxic
IC50 (C32 [19]): 47 nM
pKa at 10000 µM [20]: 7.02
AUC at 24 h [1]: 2830 µM·h
